Published values pooled from the literature.
Lines come from different studies, so protocols differ.
Target: Serine/threonine-protein kinase LATS2 (LATS2, Homo sapiens, UniProt Q9NRM7)
Sequence (Q9NRM7 1-1088, as in one of the studies): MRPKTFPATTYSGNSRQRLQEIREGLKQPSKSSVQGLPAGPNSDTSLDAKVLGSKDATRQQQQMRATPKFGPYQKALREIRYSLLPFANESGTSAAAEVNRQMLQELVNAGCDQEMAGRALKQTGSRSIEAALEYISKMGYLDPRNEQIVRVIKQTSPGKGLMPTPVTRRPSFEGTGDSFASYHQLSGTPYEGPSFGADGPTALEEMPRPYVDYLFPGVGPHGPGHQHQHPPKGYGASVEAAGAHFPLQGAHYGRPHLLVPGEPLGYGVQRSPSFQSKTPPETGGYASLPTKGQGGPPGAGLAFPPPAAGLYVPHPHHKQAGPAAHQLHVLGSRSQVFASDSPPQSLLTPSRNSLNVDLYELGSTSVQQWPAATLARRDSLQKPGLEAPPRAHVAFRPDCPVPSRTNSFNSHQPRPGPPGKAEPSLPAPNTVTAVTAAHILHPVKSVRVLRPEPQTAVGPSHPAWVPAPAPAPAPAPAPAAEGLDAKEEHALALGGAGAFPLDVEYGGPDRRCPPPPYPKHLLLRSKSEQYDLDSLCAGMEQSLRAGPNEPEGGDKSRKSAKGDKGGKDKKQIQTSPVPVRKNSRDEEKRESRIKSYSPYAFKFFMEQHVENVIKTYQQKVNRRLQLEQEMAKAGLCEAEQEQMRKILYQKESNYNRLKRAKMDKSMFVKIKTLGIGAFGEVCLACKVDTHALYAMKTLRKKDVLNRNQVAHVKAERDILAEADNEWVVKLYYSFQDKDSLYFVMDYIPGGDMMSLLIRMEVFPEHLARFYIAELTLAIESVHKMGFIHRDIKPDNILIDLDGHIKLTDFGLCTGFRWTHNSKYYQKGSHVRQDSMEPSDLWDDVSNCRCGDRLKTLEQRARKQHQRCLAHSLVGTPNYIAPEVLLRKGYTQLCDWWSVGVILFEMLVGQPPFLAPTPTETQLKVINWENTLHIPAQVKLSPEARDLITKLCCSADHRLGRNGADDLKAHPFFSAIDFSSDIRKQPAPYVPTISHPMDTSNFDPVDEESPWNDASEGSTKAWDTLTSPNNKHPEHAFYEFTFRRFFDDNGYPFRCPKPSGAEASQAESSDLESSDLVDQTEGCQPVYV

SMILES	assay	setting	remaining binding
CCCCN(CCCC)C(=O)CN1C[C@@H](c2cc(OC)c3c(c2)OCO3)[C@H](C(=O)O)[C@H]1CC(C)(C)CCC	cell-free assay, competition with immobilised ligand	1 µM	100%
O=C(c1ccc(Nc2ncc(Cl)c(-c3cc4ccccc4s3)n2)cc1)N1CCC(N2CCCC2)CC1	binding, competition with immobilised ligand	1 µM	15%
FC(F)(F)c1ccc2c(c1)nc(-c1cccnc1)n2C1CC1	cell-free assay, competition with immobilised ligand	1 µM	100%
c1cncc(-c2cccc(Nc3nccc(NC4CCCCC4)n3)c2)c1	binding, competition with immobilised ligand	10 µM	12%
CN(C)c1nccc(-c2cnc3ncccn23)n1	binding	1 µM	79%
CS(=O)(=O)NCC[C@H](NC(=O)c1cncc2c1cnn2-c1ccc(F)cc1)c1ccnc(S(C)(=O)=O)c1	cell-free assay, competition with immobilised ligand	1 µM	97%
COc1ccnn2ncc(-c3ccnc(N(C)C)n3)c12	binding	1 µM	100%
C[C@H](c1ccc(F)cc1)N(Cc1cccc(C(=O)O)c1)C(=O)c1cnc2ccccc2c1	cell-free assay, competition with immobilised ligand	1 µM	64%
Cc1cnc(Nc2ccc(C(=O)N3CCC(N4CCCC4)CC3)cc2)nc1-c1cc2ccccc2s1	binding, competition with immobilised ligand	1 µM	44%
Cc1nccc(COC(=O)N2C[C@@H]3[C@@H](CNC(=O)c4ccc5[nH]nnc5c4)[C@@H]3C2)n1	cell-free assay, competition with immobilised ligand	1 µM	97%
CNC(=O)[C@@H]1CC[C@@H](n2c(-c3ccc4cnccc4c3)nc3ccc(C(=O)NCc4cccc(C(N)=O)c4)cc32)C1	binding, competition with immobilised ligand	1 µM	100%
COc1ncc2cc3ccccc3nc2c1C#N	cell-free assay, competition with immobilised ligand	5 µM	90%
N[C@H]1CCN(c2nccc(-c3cnn4ncccc34)n2)C1	binding	1 µM	74%
O=C(NCC1CCOCC1)c1n[nH]cc1NC(=O)c1c(F)cccc1F	binding, competition with immobilised ligand	1 µM	87%
C[C@@H]1CCN(c2nccc(-c3cnn4ncccc34)n2)C1	binding	1 µM	93%
CCN1CCN(Cc2ccc(C(=O)Nc3ccc(C)c(Oc4ccc5c(c4)CC(=O)N5)c3)cc2C(F)(F)F)CC1	binding, competition with immobilised ligand	1 µM	100%
CN(C)c1nccc(-c2cnn3ncccc23)n1	binding	1 µM	64%
NS(=O)(=O)c1cc(NC(=O)Cc2ccccc2)ccc1Oc1cccc(Cl)c1	cell-free assay, competition with immobilised ligand	1 µM	94%
c1cnn2ncc(-c3ccnc(N4CCC45COC5)n3)c2c1	binding	1 µM	88%
COc1cnc(Nc2cccc(S(N)(=O)=O)c2)nc1N1CCN(c2ccccc2)CC1	binding, competition with immobilised ligand	1 µM	74%
